Assay results published in ChEMBL document CHEMBL1157184, “Hymenoic acid, a novel specific inhibitor of human DNA polymerase lambda from a fungus of Hymenochaetaceae sp” (Bioorg Med Chem, 2008).
Active and inactive are the calls of the source. The calls are words filed in the database; no cut-off is given here.

How the values were obtained:
Homo sapiens [1] = organism: Homo sapiens; assay: Inhibition of human topoisomerase type 1 at 200 uM
Procedure, shortened: (§1)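 Each enzyme (0.05 U) was incubated with 200 μM compound. Activity was expressed as a percentage of the activity without compound (100%). Means ± SEM of four independent experiments.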

Oncorhynchus masou = assay: Inhibition of fish DNA polymerase delta at 200 uM
Procedure, shortened: (§2)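 Compound dissolved in DMSO and sonicated 30 s, then held with each polymerase (final 0.05 U) in 50 mM Tris-HCl pH 7.5, 1 mM DTT, 50% glycerol, 0.1 mM EDTA at 0 °C for 10 min. Reaction with poly(dA)/oligo(dT)12-18 and dTTP ran 60 min at 37 °C (Taq at 74 °C). Activity relative to no-compound control; means ± SEM, four independent experiments.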

Homo sapiens [2] = organism: Homo sapiens; assay: Inhibition of human telomerse at 200 uM; procedure, shortened: as §1
Homo sapiens [3] = organism: Homo sapiens; assay: Inhibition of human topoisomerase type 2 at 200 uM; procedure, shortened: as §1
[4] = target: T1, DNA polymerase lambda (Homo sapiens) (UniProt Q9UGP5); assay: Inhibition of human DNA polymerase lambda at 200 uM; procedure, shortened: as §2
T1 sequence (whole entry): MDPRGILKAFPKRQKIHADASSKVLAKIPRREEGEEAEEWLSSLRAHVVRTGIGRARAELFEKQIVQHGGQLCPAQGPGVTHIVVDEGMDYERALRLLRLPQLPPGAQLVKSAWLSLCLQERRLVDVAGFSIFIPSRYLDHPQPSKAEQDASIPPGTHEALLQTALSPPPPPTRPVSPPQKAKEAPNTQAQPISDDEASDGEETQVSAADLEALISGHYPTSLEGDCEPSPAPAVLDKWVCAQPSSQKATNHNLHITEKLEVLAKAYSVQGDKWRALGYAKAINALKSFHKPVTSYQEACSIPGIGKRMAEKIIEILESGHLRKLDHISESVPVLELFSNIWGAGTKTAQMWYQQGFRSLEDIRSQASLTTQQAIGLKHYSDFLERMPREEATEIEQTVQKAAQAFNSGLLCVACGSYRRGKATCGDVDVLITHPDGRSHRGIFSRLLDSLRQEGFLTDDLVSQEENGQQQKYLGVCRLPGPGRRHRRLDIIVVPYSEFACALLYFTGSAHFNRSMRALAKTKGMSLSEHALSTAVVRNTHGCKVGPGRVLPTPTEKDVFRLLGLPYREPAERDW

[5] = target: DNA polymerase beta (Rattus norvegicus) (UniProt P06766); assay: Inhibition of rat DNA polymerase beta at 200 uM; procedure, shortened: as §2
Homo sapiens [6] = organism: Homo sapiens; assay: Inhibition of human DNA polymerase epsilon at 200 uM; procedure, shortened: as §2
[7] = system: Human immunodeficiency virus; assay: Inhibition of HIV reverse transcriptase at 200 uM
[8] = system: Brassica oleracea var. botrytis; assay: Inhibition of cauliflower DNA polymerase epsilon at 200 uM; procedure, shortened: as §2
[9] = target: DNA polymerase I, thermostable (Thermus aquaticus) (UniProt P19821); assay: Inhibition of Taq polymerase at 200 uM; procedure, shortened: as §2
Mus musculus = organism: Mus musculus; assay: Inhibition of mouse inosine 5-monophosphate dehydrogenase type 2 at 200 uM; procedure, shortened: as §1
Bos taurus = organism: Bos taurus; assay: Inhibition of bovine deoxyribonuclease 1 at 200 uM; procedure, shortened: as §1
Oryza sativa = assay: Inhibition of rice DNA polymerase lambda at 200 uM; procedure, shortened: as §2
[10] = target: T2, DNA polymerase alpha subunit B (Bos taurus) (UniProt Q58D13); assay: Inhibition of primase activity of calf polymerase alpha at 200 uM
T2 sequence (whole entry): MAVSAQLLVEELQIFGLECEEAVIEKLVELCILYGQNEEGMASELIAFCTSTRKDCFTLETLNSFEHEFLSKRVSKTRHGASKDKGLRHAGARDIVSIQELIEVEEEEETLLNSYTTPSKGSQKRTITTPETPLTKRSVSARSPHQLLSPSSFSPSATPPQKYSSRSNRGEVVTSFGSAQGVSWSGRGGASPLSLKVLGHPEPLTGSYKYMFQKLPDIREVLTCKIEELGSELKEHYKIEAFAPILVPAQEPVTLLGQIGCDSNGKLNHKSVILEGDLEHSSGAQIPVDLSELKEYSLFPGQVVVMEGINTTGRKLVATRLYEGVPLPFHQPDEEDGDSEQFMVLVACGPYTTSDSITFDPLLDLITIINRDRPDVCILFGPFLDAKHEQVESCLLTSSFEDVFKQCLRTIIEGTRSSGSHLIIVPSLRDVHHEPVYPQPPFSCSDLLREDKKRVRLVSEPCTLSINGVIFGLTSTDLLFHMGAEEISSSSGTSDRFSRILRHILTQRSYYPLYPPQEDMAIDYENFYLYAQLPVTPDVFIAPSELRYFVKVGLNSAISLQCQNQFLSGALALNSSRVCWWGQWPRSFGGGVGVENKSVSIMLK

[11] = system: T4 polynucleotide kinase (Bacteriophage T4); assay: Inhibition of T4 polynucleotide kinase at 200 uM
[12] = system: T7 RNA polymerase (Bacteriophage T7); assay: Inhibition of T7 RNA polymerase at 200 uM
[13] = target: T3, DNA polymerase iota (Homo sapiens) (UniProt Q9UNA4); assay: Inhibition of human DNA polymerase iota at 200 uM; procedure, shortened: as §2
T3 sequence (whole entry): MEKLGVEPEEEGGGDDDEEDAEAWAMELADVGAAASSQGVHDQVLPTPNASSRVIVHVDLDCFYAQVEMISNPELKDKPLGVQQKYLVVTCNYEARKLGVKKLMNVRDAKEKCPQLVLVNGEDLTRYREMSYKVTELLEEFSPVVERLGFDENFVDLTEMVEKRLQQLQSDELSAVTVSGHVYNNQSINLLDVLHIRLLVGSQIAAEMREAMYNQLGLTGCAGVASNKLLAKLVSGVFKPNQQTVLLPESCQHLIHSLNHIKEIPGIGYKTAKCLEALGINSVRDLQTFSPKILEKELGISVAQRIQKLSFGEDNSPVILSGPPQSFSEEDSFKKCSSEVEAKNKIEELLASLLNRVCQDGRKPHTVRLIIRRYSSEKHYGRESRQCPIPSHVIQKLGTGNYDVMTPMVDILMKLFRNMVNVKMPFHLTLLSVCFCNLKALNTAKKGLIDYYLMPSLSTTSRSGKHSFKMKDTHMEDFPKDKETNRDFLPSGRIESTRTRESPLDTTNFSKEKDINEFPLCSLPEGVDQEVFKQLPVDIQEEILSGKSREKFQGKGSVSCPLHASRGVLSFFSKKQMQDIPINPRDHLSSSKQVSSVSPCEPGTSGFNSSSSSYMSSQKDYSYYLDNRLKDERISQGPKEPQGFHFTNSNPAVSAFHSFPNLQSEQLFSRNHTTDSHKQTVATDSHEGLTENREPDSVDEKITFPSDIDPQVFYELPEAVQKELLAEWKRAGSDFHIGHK

[14] = target: DNA polymerase (Drosophila melanogaster) (UniProt Q9GV40); assay: Inhibition of fruit fly DNA polymerase epsilon at 200 uM; procedure, shortened: as §2
DNA polymerase (Drosophila melanogaster), sequence (Q9GV40 as listed by the source): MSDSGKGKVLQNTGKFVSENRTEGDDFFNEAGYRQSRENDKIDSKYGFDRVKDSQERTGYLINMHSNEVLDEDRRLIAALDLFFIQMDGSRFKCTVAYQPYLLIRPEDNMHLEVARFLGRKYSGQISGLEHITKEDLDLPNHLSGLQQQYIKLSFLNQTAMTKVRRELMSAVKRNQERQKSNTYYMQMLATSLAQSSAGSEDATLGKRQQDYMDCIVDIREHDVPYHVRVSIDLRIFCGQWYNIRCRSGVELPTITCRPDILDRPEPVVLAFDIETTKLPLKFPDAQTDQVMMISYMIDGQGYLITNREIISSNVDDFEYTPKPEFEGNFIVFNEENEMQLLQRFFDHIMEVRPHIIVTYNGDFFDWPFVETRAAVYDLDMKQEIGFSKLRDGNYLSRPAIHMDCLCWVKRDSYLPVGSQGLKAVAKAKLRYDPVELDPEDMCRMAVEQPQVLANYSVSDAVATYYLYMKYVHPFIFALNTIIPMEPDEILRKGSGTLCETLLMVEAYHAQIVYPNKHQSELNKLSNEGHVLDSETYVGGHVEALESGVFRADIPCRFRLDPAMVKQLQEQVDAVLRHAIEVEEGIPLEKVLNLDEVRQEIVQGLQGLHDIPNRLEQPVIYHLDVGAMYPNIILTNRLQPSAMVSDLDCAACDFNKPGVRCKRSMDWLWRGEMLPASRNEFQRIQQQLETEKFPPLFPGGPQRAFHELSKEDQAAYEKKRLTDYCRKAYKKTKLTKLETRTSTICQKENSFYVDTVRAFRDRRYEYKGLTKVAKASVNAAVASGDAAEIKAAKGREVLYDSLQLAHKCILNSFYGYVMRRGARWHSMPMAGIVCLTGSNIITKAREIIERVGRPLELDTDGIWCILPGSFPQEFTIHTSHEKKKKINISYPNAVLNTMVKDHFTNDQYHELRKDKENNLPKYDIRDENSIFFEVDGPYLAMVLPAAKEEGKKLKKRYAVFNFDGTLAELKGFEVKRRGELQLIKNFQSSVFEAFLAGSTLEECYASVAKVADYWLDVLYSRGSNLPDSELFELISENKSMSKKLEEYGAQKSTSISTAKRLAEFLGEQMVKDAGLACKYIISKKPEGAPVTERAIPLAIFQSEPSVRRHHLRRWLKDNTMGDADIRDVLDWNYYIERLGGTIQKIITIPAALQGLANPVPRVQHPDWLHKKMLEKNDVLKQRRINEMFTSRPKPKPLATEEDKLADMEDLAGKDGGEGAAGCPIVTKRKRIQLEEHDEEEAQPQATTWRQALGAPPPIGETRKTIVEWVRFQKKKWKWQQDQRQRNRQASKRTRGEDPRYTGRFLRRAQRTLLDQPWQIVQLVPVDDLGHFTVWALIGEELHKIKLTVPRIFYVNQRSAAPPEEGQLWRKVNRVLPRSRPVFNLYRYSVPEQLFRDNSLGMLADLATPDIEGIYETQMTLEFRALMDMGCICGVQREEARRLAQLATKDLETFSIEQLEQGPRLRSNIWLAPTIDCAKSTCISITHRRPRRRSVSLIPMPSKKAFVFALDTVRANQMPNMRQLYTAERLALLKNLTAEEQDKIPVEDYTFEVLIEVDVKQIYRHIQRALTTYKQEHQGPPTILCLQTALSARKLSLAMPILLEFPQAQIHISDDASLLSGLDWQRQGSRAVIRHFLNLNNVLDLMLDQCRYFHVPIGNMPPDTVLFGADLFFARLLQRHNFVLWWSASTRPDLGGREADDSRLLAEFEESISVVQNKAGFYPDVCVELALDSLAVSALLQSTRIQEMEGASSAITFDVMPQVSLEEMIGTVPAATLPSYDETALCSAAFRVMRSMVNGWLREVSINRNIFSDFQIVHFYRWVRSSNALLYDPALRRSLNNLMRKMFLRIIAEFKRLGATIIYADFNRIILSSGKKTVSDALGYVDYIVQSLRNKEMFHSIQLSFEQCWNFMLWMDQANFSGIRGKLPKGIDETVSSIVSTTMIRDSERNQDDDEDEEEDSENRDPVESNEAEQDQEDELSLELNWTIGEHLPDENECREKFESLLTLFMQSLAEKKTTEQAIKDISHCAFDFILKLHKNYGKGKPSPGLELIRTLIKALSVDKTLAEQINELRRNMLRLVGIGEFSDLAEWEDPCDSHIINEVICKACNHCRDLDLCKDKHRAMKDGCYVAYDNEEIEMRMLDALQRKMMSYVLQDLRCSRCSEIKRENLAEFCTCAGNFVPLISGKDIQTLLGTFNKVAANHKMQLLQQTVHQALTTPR

DNA polymerase I, thermostable (Thermus aquaticus), sequence (P19821 whole entry): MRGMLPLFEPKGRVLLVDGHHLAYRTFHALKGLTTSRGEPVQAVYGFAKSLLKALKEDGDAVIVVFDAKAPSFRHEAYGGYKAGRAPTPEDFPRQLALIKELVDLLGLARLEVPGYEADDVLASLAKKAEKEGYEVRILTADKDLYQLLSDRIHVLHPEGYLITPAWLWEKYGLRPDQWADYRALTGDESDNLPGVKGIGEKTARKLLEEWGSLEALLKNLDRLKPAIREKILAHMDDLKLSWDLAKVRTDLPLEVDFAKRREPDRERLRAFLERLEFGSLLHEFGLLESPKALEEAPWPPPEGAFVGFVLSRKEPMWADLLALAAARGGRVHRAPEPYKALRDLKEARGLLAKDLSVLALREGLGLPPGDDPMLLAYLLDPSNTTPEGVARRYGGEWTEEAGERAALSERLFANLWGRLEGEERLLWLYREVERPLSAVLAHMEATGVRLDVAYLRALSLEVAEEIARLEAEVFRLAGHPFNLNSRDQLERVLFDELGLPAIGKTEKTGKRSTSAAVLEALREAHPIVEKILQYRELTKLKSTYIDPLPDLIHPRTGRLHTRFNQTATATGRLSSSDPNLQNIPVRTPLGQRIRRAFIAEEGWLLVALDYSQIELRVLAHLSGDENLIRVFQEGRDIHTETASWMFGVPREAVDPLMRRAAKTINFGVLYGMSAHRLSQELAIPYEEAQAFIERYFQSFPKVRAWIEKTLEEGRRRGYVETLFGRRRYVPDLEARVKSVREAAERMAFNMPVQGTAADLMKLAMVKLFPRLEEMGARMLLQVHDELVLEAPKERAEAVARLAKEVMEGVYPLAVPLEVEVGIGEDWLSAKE

Activity (Homo sapiens [1]): inactive | Activity (Oncorhynchus masou): inactive | Activity (Homo sapiens [2]): inactive | Activity (Homo sapiens [3]): inactive | Activity [4]: Active | Activity [5]: inactive | Activity (Homo sapiens [6]): inactive | Activity [7]: inactive | Activity [8]: inactive | Activity [9]: inactive | Activity (Mus musculus): inactive | Activity (Bos taurus): inactive | Activity (Oryza sativa): Active | Activity [10]: inactive | Activity [11]: inactive | Activity [12]: inactive | Activity [13]: inactive | Activity [14]: inactive
SMILES: C/C(=C\CC[C@H](C)C(=O)O)[C@H]1CC[C@H](C(=O)O)CC1
